From ChEMBL document CHEMBL6092210, “Synthesis, in vitro and in vivo biological evaluation of novel dual compounds targeting both acetylcholinesterase and serotonergic 5-HT4 receptors with potential interest in the treatment of Alzheimer's disease” (Eur J Med Chem, 2024)
In brackets after ≈: the same amount, converted by molar mass.

How the values were obtained:
[1] = molecular target: T1, 5-hydroxytryptamine receptor 4 (Homo sapiens, UniProt Q13639); assay: Inhibition of human recombinant 5HT4 receptor at 1 x 10^-6M incubated for 60 mins relative to control; conditions: dose 1.0 10^-6M
In short: (§1)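 Membranes (2.5 μg protein) from a stable recombinant line expressing h5-HT4(b) receptor. Incubated in duplicate at 25 °C for 60 min with 0.2 nM [3H]-GR113808 in 25 mM Tris pH 7.4, with drug at 10^-6 or 10^-8 M. GF/C filtration; non-specific binding defined with 30 μM serotonin. Ki from five-point inhibition curves, ± SD.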

[2] = molecular target: T1, 5-hydroxytryptamine receptor 4; assay: Inhibition of human recombinant 5HT4 receptor at 1 x 10^-8M incubated for 60 mins relative to control; conditions: dose 1.0 10^-8M; in short: as §1
Acetylcholinesterase [3] = molecular target: T2, Acetylcholinesterase (Homo sapiens, UniProt P22303); assay: Inhibition of recombinant human erythrocyte AChE using acetyl-or butyrylthiocholine iodide as substrate at 1 x 10^-6M preincubated for 5 mins followed by substrate addition and measured every min for 10 mins by Ellman's method relative to control; conditions: dose 1.0 10^-6M, time 15.0 min
In short: (§2)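 AChE from human erythrocytes (0.05 U final) or recombinant AChE (0.025 U final), diluted in 20 mM HEPES pH 8 with 0.1 % Triton X-100, in an Ellman assay. DTNB is 0.3 mM in phosphate buffer pH 7.4 and compound is in DMSO. Enzyme and compound are preincubated 5 min at 25 °C. Reaction starts with 1 mM acetylthiocholine iodide solution.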

Acetylcholinesterase [4] = molecular target: T2, Acetylcholinesterase; assay: Inhibition of recombinant human erythrocyte AChE using acetyl-or butyrylthiocholine iodide as substrate preincubated for 5 mins followed by substrate addition and measured every min for 10 mins by Ellman's method
[5] = molecular target: Cholinesterase (Equus caballus) (UniProt P81908); assay: Inhibition of equine serum BuChE using Acetyl and butyrylthiocholine iodide as substrate at 1 x 10^-5M preincubated for 5 mins followed by substrate addition and measured every min for 10 mins by Ellman's method relative to control; conditions: dose 1.0 10^-5M, time 15.0 min
[6] = molecular target: T1, 5-hydroxytryptamine receptor 4; assay: Partial agonist activity at human recombinant 5HT4 receptor transiently transfected in […] cells using p-nitrophenyl phosphate disodium hexahydrate as substrate assessed as induction of sAPPalpha release by measuring maximum efficacy incubated for 30 mins by microplate reader analysis relative to control; assay type: functional, cell-based
In short: (§3)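 COS-7 cells co-transfected with FLG-tagged h5-HT4 receptor and SEAP-tagged mouse APP695, seeded at 300,000 cells/well. At 24 h, cells were exposed to drug for 30 min. Supernatants were collected and secreted SEAP activity read colorimetrically with p-nitrophenyl phosphate as substrate.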

[7] = molecular target: T1, 5-hydroxytryptamine receptor 4; assay: Partial agonist activity at human recombinant 5HT4 receptor at 1 x 10^-8M incubated for 60 mins relative to control; assay type: functional; conditions: filed as partial agonist, dose 1.0 10^-8M
[8] = molecular target: T1, 5-hydroxytryptamine receptor 4; assay: Partial agonist activity at human recombinant 5HT4 receptor at 1 x 10^-6M incubated for 60 mins relative to control; assay type: functional; conditions: filed as partial agonist, dose 1.0 10^-6M
[9] = molecular target: T1, 5-hydroxytryptamine receptor 4; assay: Partial agonist activity at human recombinant 5HT4 receptor transiently transfected in […] cells using p-nitrophenyl phosphate disodium hexahydrate as substrate assessed as induction of sAPPalpha release incubated for 30 mins by microplate reader analysis; assay type: functional, cell-based; conditions: filed as partial agonist; in short: as §3
[10] = molecular target: T1, 5-hydroxytryptamine receptor 4; assay: Partial agonist activity at human recombinant 5HT4 receptor expressed in […] cells assessed as cAMP accumulation by measuring maximum efficacy in presence of serotonin by HTRF analysis relative to control; assay type: functional, cell-based; conditions: filed as partial agonist
In short: (§4)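 COS-7 cells grown in DMEM with 10 % dialyzed FCS and transiently transfected with HA-tagged h5-HT4R, then plated at 16,000 cells/well. At 24 h, cells were exposed for 10 min at 37 °C to 5-HT4 ligands in HEPES-buffered saline containing 0.1 % BSA and 0.1 mM RO-20-1724. Cells were lysed with 0.1 % Triton X-100 and cAMP measured by HTRF.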

[11] = molecular target: Acetylcholinesterase (Electrophorus electricus) (UniProt O42275); assay: Displacement of propidium iodide from electric eel AChE 1 x 10^-5M relative to control; conditions: dose 1.0 10^-5M
[12] = molecular target: T1, 5-hydroxytryptamine receptor 4; assay: Binding affinity to human recombinant 5HT4 receptor assessed as inhibition constant incubated for 60 mins
[13] = Intrinsic solubility of the compound at pH 12 by classical shake-flask method; assay type: physicochemical; conditions: buffer
In short: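 Shake-flask method: 1 mg compound in 4 mL pH 12 phosphate buffer with KCl, n = 3. Sonicated, shaken at room temperature for 48 h, centrifuged. Supernatant mixed 1:1 with acetonitrile/DMSO (99:1) and quantified by UV at 326 nm against a four-point calibration curve.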

[14] = Thermodynamic solubility of compound by classical shake-flask method; assay type: physicochemical; conditions: read-out: Therm_solubility
In short: (§5)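 Shake-flask thermodynamic solubility (OECD 105, miniaturized). 1 mg of solid added to 4 mL of water or potassium phosphate buffer at pH 7.4 or 12 (n = 3), sonicated and shaken horizontally at room temperature for 48 h. After centrifugation, supernatant was mixed 1:1 with acetonitrile/DMSO and quantified by UV at 326 nm against a four-point calibration curve.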

P-glycoprotein (ABCB1) [15] = molecular target: T3, P-glycoprotein (ABCB1) (Homo sapiens, UniProt P08183); assay: Inhibition of P-glycoprotein mediated Rhodamine-123 efflux in human NCI/ADR-RES cells assessed as increase in intracellular fluorescence at 10 uM incubated for 24 hrs relative to control; assay type: cell-based; conditions: probe Rhodamine-123
In short: (§6)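 NCI/ADR-RES cells in RPMI with 10 % FCS, seeded 24 h before the assay. […] Washed three times, lysed in Tris/SDS, fluorescence read (ex 507/em 528 nm). Cyclosporin A as positive control.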

[16] = AUC in Wistar rat at 3 mg/kg, ip; assay type: ADME, organism-based; conditions: in vivo
In short: (§7)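 Single ip dose in 0.9 % saline (10 mL/kg mouse, 2 mL/kg rat), n = 3 per dose. CSF from cisterna magna and cardiac-puncture blood taken under isoflurane at six time points. Protein precipitation, then UHPLC–MS/MS (LLOQ 1 ng/mL). AUC0–∞ by linear trapezoidal non-compartmental analysis.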

P-glycoprotein (ABCB1) [17] = molecular target: T3, P-glycoprotein (ABCB1); assay: Inhibition of P-glycoprotein mediated Rhodamine-123 efflux in human NCI/ADR-RES cells assessed as increase in intracellular fluorescence at 1 uM incubated for 24 hrs relative to control; assay type: cell-based; conditions: probe Rhodamine-123; in short: as §6
[18] = Oral bioavailability in Wistar rat at 1 to 9 mg/kg; assay type: ADME, organism-based; conditions: in vivo, dose 1-9 mg/kg
In short: (§8)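 Oral doses of 1, 3 and 9 mg/kg alongside iv and ip dosing, in 0.9 % saline, n = 3 per dose. Terminal plasma under isoflurane at six time points, UHPLC–MS/MS quantification. Bioavailability from non-compartmental AUCs, with the methods giving F = (AUCpo/AUCip) × (Doseip/Dosepo).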

[19] = AUC in C57BL6 mouse at 3 mg/kg, ip; assay type: ADME, organism-based; conditions: in vivo; in short: as §7
[20] = Cytotoxicity against human MRC5 cells assessed as growth inhibition at 1 uM incubated for 72 hrs by MTS assay relative to control; assay type: toxicity, cell-based; conditions: read-out: Activity
In short: (§9)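 MRC5-SV2 cells in D-MEM with 10 % FCS, treated 24 h after plating with compound from DMSO stock (DMSO 1 % final). After 72 h, MTS added for 3 h at 37 °C and absorbance read at 490 nm. Growth inhibition = (1 − OD treated/OD control) × 100, triplicate experiments.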

[21] = Thermodynamic solubility of compound at pH 7.4 by classical shake-flask method; assay type: physicochemical; conditions: buffer, read-out: Therm_solubility; in short: as §5
Cholinesterase = Cholinesterase (Equus caballus, UniProt P81908); assay: Inhibition of equine serum BuChE using Acetyl and butyrylthiocholine iodide as substrate preincubated for 5 mins followed by substrate addition and measured every min for 10 mins by Ellman's method
[22] = Mutagenicity in Salmonella typhimurium TA100 by Ames test; assay type: toxicity; conditions: salmonella enterica subsp. enterica serovar typhimurium
In short: (§10)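 Semi-quantitative spot test with S. typhimurium TA97a, TA98, TA100 and TA102, with and without S9 mix.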

[23] = molecular target: T1, 5-hydroxytryptamine receptor 4; assay: Partial agonist activity at human recombinant 5HT4 receptor expressed in […] cells assessed as cAMP accumulation in presence of serotonin by HTRF analysis; assay type: functional, cell-based; in short: as §4
[24] = Mutagenicity in Salmonella typhimurium TA102 by Ames test; assay type: toxicity; conditions: salmonella enterica subsp. enterica serovar typhimurium; in short: as §10
[25] = Mutagenicity in Salmonella typhimurium TA98 by Ames test; assay type: toxicity; conditions: salmonella enterica subsp. enterica serovar typhimurium; in short: as §10
[26] = Mutagenicity in Salmonella typhimurium TA97a by Ames test; assay type: toxicity; conditions: salmonella enterica subsp. enterica serovar typhimurium; in short: as §10
[27] = Oral bioavailability in C57BL6 mouse at 1 to 9 mg/kg; assay type: ADME, organism-based; conditions: in vivo, dose 1-9 mg/kg; in short: as §8
[28] = molecular target: T1, 5-hydroxytryptamine receptor 4; assay: Partial agonist activity at human recombinant 5HT4 receptor at 1 x 10^-8M incubated for 60 mins; assay type: functional
[29] = Cytotoxicity against human MRC5 cells assessed as growth inhibition at 10 uM incubated for 72 hrs by MTS assay relative to control; assay type: toxicity, cell-based; conditions: read-out: Activity; in short: as §9
Acetylcholinesterase [30] = molecular target: T2, Acetylcholinesterase; assay: Inhibition of recombinant human erythrocyte AChE using acetyl-or butyrylthiocholine iodide as substrate at 1 x 10^-5M preincubated for 5 mins followed by substrate addition and measured every min for 10 mins by Ellman's method relative to control; conditions: dose 1.0 10^-5M, time 15.0 min; in short: as §2

T1 sequence (Q13639 whole entry): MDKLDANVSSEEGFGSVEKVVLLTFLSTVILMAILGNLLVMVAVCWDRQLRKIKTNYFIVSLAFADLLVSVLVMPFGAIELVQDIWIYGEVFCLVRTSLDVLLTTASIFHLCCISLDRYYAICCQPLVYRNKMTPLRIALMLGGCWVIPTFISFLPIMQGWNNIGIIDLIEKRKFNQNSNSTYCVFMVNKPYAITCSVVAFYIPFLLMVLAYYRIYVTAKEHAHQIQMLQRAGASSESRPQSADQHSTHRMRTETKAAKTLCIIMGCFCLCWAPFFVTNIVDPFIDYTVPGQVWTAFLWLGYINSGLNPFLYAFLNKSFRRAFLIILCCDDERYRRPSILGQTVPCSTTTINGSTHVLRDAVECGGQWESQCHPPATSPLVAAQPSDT
T2 sequence (P22303 whole entry): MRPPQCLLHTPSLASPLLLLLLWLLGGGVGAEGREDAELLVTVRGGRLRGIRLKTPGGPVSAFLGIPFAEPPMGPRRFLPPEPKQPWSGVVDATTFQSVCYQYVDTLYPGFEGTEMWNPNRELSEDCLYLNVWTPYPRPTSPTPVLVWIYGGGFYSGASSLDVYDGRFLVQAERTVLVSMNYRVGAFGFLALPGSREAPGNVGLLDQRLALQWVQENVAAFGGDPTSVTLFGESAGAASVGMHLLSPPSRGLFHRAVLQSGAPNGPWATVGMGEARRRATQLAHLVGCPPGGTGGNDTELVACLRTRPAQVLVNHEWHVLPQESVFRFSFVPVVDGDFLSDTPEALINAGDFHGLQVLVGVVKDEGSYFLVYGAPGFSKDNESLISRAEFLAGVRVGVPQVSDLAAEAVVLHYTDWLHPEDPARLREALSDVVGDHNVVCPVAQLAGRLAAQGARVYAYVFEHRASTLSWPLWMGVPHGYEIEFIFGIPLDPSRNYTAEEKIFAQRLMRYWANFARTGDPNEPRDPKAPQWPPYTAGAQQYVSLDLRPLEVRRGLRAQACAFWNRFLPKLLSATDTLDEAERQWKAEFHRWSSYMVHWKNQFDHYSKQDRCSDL
T3 sequence (P08183 whole entry): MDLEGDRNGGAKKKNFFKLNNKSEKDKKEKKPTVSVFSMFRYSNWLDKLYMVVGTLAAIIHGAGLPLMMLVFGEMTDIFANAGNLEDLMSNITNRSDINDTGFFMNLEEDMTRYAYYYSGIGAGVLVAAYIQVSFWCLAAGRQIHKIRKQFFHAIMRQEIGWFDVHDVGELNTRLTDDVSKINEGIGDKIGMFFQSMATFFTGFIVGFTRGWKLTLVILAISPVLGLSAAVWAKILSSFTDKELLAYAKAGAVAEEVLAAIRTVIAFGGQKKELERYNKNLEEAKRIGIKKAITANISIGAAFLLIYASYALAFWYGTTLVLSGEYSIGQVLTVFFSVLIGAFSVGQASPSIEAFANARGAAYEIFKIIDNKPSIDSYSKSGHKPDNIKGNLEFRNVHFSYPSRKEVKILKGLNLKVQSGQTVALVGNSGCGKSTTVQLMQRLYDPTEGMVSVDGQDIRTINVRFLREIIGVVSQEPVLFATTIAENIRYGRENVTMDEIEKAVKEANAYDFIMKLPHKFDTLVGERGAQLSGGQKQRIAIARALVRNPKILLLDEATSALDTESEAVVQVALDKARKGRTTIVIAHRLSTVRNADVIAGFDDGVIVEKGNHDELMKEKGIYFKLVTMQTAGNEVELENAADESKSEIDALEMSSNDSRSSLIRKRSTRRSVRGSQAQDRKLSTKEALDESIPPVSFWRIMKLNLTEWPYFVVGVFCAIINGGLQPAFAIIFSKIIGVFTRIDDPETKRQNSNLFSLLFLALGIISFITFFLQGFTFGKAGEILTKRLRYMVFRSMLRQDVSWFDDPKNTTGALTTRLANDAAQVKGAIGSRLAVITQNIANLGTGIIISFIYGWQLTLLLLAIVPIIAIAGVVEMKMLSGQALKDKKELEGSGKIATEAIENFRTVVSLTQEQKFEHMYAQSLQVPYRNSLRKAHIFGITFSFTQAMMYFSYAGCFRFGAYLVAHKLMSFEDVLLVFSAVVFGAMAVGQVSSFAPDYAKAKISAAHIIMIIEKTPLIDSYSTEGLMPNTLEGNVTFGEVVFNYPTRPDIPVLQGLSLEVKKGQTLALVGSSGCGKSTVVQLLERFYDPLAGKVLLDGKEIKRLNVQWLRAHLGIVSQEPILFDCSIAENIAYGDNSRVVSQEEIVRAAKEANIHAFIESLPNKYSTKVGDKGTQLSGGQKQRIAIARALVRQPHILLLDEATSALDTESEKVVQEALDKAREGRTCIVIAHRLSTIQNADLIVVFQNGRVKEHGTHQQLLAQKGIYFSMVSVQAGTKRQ
Cholinesterase (Equus caballus), sequence (P81908 whole entry): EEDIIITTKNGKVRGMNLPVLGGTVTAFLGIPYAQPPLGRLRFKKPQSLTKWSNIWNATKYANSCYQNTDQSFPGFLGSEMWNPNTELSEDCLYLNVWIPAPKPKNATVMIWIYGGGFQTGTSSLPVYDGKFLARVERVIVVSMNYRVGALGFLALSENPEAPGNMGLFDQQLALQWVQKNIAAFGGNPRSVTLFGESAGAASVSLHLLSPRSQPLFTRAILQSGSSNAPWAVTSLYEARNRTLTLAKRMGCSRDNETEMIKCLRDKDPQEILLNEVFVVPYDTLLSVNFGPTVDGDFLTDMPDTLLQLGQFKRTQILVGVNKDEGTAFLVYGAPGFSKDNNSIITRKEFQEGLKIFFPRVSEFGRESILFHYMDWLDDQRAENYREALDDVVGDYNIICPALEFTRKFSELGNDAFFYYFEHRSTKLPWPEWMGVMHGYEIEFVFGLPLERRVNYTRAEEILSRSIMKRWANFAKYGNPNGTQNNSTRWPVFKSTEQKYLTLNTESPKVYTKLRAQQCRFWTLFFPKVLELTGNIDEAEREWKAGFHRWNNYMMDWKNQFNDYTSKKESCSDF
Cholinesterase, sequence (P81908 whole entry): as above
Acetylcholinesterase (Electrophorus electricus), sequence (O42275 24-633 limits assumed): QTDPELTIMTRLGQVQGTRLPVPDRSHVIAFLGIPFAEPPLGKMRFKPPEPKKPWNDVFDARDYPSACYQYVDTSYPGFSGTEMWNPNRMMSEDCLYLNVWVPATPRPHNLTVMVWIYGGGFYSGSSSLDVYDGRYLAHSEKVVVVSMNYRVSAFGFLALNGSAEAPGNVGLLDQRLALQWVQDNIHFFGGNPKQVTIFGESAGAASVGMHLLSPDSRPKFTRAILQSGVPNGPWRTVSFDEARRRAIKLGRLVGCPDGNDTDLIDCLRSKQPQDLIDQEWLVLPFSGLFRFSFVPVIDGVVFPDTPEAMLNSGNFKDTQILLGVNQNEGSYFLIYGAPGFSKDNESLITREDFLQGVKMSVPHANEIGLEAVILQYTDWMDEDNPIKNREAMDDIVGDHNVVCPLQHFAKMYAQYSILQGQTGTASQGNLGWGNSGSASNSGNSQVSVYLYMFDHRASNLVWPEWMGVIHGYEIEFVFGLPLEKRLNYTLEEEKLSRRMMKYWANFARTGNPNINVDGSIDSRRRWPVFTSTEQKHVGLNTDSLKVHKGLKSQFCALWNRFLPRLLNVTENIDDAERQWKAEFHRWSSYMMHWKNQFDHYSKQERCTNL

With `Nc1cc(OCCF)c(C(=O)CCC2CCN(CC3CCCCC3)CC2)cc1Cl` the inhibition [1] was 102%, the inhibition [2] was 78% and the inhibition (Acetylcholinesterase [3]) was 60%.
Molecule `Nc1cc(O)c(C(=O)CCC2CCN(CC3CCCCC3)CC2)cc1Cl` has an inhibition [1] of 96%, an inhibition [2] of 3% and an inhibition (Acetylcholinesterase [3]) of 93%.
In the case of `Nc1ccc(C(=O)CCC2CCN(CC3CCCCC3)CC2)cc1Cl`, the inhibition [1] is reported as 97%, the inhibition [2] is reported as 10% and the inhibition (Acetylcholinesterase [3]) is reported as 96%. For the same molecule, the IC50 (Acetylcholinesterase [4]) was 49.7 nM.
In the case of `COc1cc(N)c(F)cc1C(=O)CCC1CCN(CC2CCCCC2)CC1` [listing 1 of 2 here], the inhibition [1] is reported as 102%, the inhibition [5] is reported as 65% and the Emax [6] is reported as 19.7%. For the same molecule, the Activity [7] was 66%, the Activity [8] was 100% and the Activity [9] was “Dose-dependent-effect”. For the same molecule, the EC50 [9] was 23 nM, the inhibition [2] was 68% and the inhibition (Acetylcholinesterase [3]) was 96%. For the same molecule, the Emax [10] was 67.3% and the inhibition [11] was 22%.
Work on `Nc1ccc(C(=O)CCC2CCN(CC3CCCCC3)CC2)c(OCCF)c1` yielded an inhibition [1] of 100%, an inhibition [2] of 27% and a Ki [12] of 39.9 nM. The inhibition (Acetylcholinesterase [3]) was 79% and the IC50 (Acetylcholinesterase [4]) was 318 nM.
Work on `COc1cc(N)c(F)cc1C(=O)CCC1CCN(CC2CCCCC2)CC1` [listing 2 of 2 here] yielded a solubility thermodynamic [13] of 2 µM (≈ 0.753 µg/mL), a solubility thermodynamic [14] of 444 µM (≈ 167 µg/mL) and an inhibition at 24 h, 10 µM (P-glycoprotein (ABCB1) [15]) of 111%. For the same molecule, the AUC [16] was 9.26 ng·h/mL, the inhibition at 24 h, 1 µM (P-glycoprotein (ABCB1) [17]) was 125% and the bioavailability [18] was 3.6%. For the same molecule, the AUC [19] was 7.66 ng·h/mL, the inhibition at 72 h, 1 µM [20] was 0% and the solubility thermodynamic [21] was 104 µM (≈ 39.2 µg/mL). For the same molecule, the IC50 (Cholinesterase) was 6.2 µM, the Activity [22] was “Non-toxic” and the EC50 [23] was 1.3 nM. The Activity [24] was “Non-toxic”, the Activity [25] was “Non-toxic” and the Activity [26] was “Non-toxic”. It also gave a bioavailability [27] of 12.4%, a Ki [28] of 9.6 nM and an inhibition at 72 h, 10 µM [29] of 0%.
Molecule `O=C(CCC1CCN(CC2CCCCC2)CC1)c1ccc(O)cc1` has an inhibition [1] of 102%, an inhibition [2] of 58% and a Ki [12] of 17.6 nM. For the same molecule, the inhibition (Acetylcholinesterase [3]) was 35%.
Molecule `COc1cc(N)c(Br)cc1C(=O)CCC1CCN(CC2CCCCC2)CC1` has an inhibition [1] of 105%, an inhibition [2] of 61% and an inhibition (Acetylcholinesterase [30]) of 98%.
`COc1cc(N)ccc1C(=O)CCC1CCN(CC2CCCCC2)CC1` showed an inhibition [1] of 96%, an inhibition [2] of 10% and an inhibition (Acetylcholinesterase [30]) of 97%.
For `COc1cc(NC(C)=O)c(Cl)cc1C(=O)CCC1CCN(CC2CCCCC2)CC1`, the inhibition [1] was 94%, the inhibition [2] was 1% and the Ki [12] was 270 nM. It also gave an inhibition (Acetylcholinesterase [3]) of 98%.
`COc1c(C(=O)CCC2CCN(CC3CCCCC3)CC2)cc(F)c(N)c1Br` showed an inhibition [1] of 80%, an inhibition [2] of 8% and an inhibition (Acetylcholinesterase [3]) of 85%. For the same molecule, the IC50 (Acetylcholinesterase [4]) was 309 nM.
